Bioassay records from PubChem BioAssay.
RAD54 branch – blocks human RAD54 Holliday junction branch migration; Q92698; FAM/BHQ fluorescence; inhibition, % at 10.4 µM; actives 0.14% (n = 360,000); AID 602329;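 active = mean normalized replicate activity at least 40 and at least half of replicates scoring 40 or more; inconclusive = only one of the two criteria met; inactive = mean below 40 and under half of replicates reaching 40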;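 also: 0% = median of neutral control wells and 100% = median of positive control wells; inhibitors cause a drop in the FAM fluorescence signal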
MLL AF4-AF9 inh – inhibitors of human MLL-AF4/AF9 interaction; inhibition, % at 10 µM; AID 651704; P42568; AlphaScreen, biotin-AF4 peptide binding to FLAG-AF9; actives 0.47% (n = 350,000);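 active = every replicate reaching a set inhibition limit, whatever the replicate mean, cut at about 25% in these data; inconclusive = mean inhibition reaches that limit but some replicates miss it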;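 also: 0% = plate neutral control median and 100% = total signal loss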
RAD52 inh – blocks human RAD52 DNA annealing; inhibition, % at 18.7 µM; AID 651710; P43351; recombinant RAD52 DNA annealing, FRET fluorescence; actives 0.46% (n = 360,000);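 active = every replicate showing at least 50% inhibition; inconclusive = mean inhibition at least 50% but not in every replicate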
Target sequence (P43351 whole entry, looked up): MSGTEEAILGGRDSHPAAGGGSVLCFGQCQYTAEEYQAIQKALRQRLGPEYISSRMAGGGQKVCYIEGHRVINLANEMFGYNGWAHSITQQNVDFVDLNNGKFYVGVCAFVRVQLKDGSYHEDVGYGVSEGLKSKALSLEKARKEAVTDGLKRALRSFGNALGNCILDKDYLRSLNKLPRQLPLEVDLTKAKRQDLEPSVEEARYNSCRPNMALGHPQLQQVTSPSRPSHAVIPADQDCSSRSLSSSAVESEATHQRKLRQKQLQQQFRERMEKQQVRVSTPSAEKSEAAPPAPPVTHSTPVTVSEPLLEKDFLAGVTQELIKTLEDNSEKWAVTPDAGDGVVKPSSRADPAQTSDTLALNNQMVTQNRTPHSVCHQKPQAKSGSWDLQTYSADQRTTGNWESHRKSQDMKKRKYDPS
S100A4 inh HTS – blocks human S100A4 binding to myosin IIA peptide. S100A4/TAMRA-MyoIIA peptide fluorescence polarization. inhibition, % at 10.7 µM. P26447. actives 0.14% (n = 360,000);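 active = mean inhibition of at least 70% across replicates, with every replicate also reaching that level; inconclusive = mean inhibition reaches 70% but some replicates fall short; inactive = mean inhibition below 70%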
Target sequence (P26447 whole entry, looked up): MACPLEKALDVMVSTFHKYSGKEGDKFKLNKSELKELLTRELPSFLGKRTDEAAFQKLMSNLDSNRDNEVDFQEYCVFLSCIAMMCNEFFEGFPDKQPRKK
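System – human S100A4 monomer protein, biochemical binding assay · Buffer or medium – Calcium-containing HEPES buffer, pH 7.2 · Timing – 5 min between mix addition and reading · Also added – TAMRA-labelled myosin IIA heavy-chain peptide probe, 5 nM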
GSIS activator – GLuc luminescence reporter in INS-1E cells, primary screen for activators of glucose-dependent secretion of insulin; INS-1E GLuc reporter insulin secretion, 2-3 h; activation, % at 16.6 µM; actives 0.61% (n = 370,000); AID 743287;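 active = lowest replicate activation of at least 40%, so every replicate reaches that level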;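 also: 0% = median of neutral control wells and 100% = median of IBMX positive control wells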
AlphaScreen intf – AlphaScreen signal interference counter-screen hit. shares compounds with MLL AF4-AF9 inh. signal luminescence. AC50, µM (highest dose often 12 µM), without a hit: at the top dose activity change, negative = inhibition. actives 45% (n = 530); cut-off not given, nearly all actives have AC50 up to about 14 µM
Active calls of the source: *. Compounds with a hit are over-represented: about 1.3% of the library has one in this group of screens.

For Nc1ccccc1Nc1cc(-c2ccccc2)nn1-c1cccc(Cl)c1 the results were MLL AF4-AF9 inh 31*, RAD52 inh -9, S100A4 inh HTS 2, GSIS activator 0 and AlphaScreen intf -24%.
For COc1cc(/C=N/N=C(N)N)ccc1OCc1ccc(Cl)cc1 the results were RAD54 branch 9, MLL AF4-AF9 inh 27*, RAD52 inh 6, S100A4 inh HTS 0, GSIS activator -20 and AlphaScreen intf -26%.
Screening COCC#Cc1ccc([C@@H]2[C@@H](C#N)N(C(=O)NC3CCCCC3)[C@@H]2CO)cc1 returned MLL AF4-AF9 inh 3, RAD52 inh -25, S100A4 inh HTS -15 and GSIS activator -7.
Screening O=C(c1ccc2c(c1)OCO2)N1CC(=O)N2[C@@H](CO)[C@H](c3ccc(C#CCC4CCCC4)cc3)[C@@H]2C1 returned MLL AF4-AF9 inh 4, RAD52 inh 21, S100A4 inh HTS -6 and GSIS activator -31.
Screening O=C(COC(=O)Cn1cnc2ccccc21)NCCc1ccc(Cl)cc1 returned RAD54 branch -5.
`CCOc1cc(/C=N/N=C(N)N)ccc1OCc1ccc(Cl)cc1` gave RAD54 branch 17, MLL AF4-AF9 inh 27*, RAD52 inh -64, S100A4 inh HTS -4 and AlphaScreen intf -27%.
Screening COc1cc2c(cc1OC)-c1cc(Nc3ccccc3)nc(=O)n1CC2 returned RAD54 branch -2, MLL AF4-AF9 inh 0, RAD52 inh -1 and S100A4 inh HTS -2.
CN(C)c1ccc(C(CNC(=O)c2ccccc2)c2c[nH]c3ccccc23)cc1 (centres undefined) was read as MLL AF4-AF9 inh 29*, RAD52 inh 2, S100A4 inh HTS -5, GSIS activator -17 and AlphaScreen intf -27%.
For CC(C)N1C(=O)/C(=C\c2nc3ccccc3c(=O)[nH]2)c2ccccc21 the results were RAD54 branch 5, MLL AF4-AF9 inh 26*, RAD52 inh 4, S100A4 inh HTS -9 and AlphaScreen intf -22%.
`Cc1cc(N2CCN(C)CC2)nc2ccc(NC(=S)NC3CC3)cc12` gave MLL AF4-AF9 inh 4, RAD52 inh 45, S100A4 inh HTS -2 and GSIS activator -11.
Screening O=C(N/N=C\c1ccc(CNS(=O)(=O)c2ccccc2)o1)C(=O)Nc1ccc(F)cc1 returned RAD54 branch -3, MLL AF4-AF9 inh -4, RAD52 inh -3, S100A4 inh HTS -5 and GSIS activator 16.
For Cc1ccc(S(=O)(=O)N[C@H]2C=C[C@@H](CC(=O)N3CCc4ccccc4C3)O[C@@H]2CO)cc1 the results were RAD54 branch -1, MLL AF4-AF9 inh -2, RAD52 inh -8, S100A4 inh HTS 4 and GSIS activator 23.
Screening CC(C)C1CC(CCNCc2ccc(N(C)C)cc2)(c2ccccc2)CCO1 (centres undefined) returned RAD54 branch -7, MLL AF4-AF9 inh 39*, RAD52 inh 7, S100A4 inh HTS -1, GSIS activator -5 and AlphaScreen intf 8.6µM*.
Screening COc1cc(N(C)C)ccc1C=c1c2ccccc2n2c1cc(-c1ccccc1)[n+]2C returned MLL AF4-AF9 inh 84*, RAD52 inh 45, S100A4 inh HTS inconclusive, GSIS activator -43 and AlphaScreen intf 2.1µM*.
Screening CN(CCc1ccccc1)C(=O)c1ccc(NC(=O)Cc2ccc(NC(=O)C3CCN(C(=O)C4CCCCC4)CC3)cc2)cc1 returned RAD54 branch -17, MLL AF4-AF9 inh 27*, RAD52 inh -23, S100A4 inh HTS 16, GSIS activator -10 and AlphaScreen intf 2%.
Screening COc1ccc2c3c(n(C)c2c1)[C@@H](CO)NCC31CCN(C(C)=O)CC1 returned MLL AF4-AF9 inh -4 and GSIS activator -9.
Oc1ccc(O)c(C=NNC(=S)NC2CC3CC2C2C=CCC32)c1 (centres undefined) was read as RAD54 branch -2, MLL AF4-AF9 inh 35*, RAD52 inh -20, S100A4 inh HTS -1, GSIS activator -11 and AlphaScreen intf 12µM*.
`NC(=O)c1ccc(NC(=O)C2COc3ccccc3O2)cc1` (centres undefined) gave RAD54 branch -4, MLL AF4-AF9 inh 2, RAD52 inh -8, S100A4 inh HTS 2 and GSIS activator 1.
`CCS(=O)(=O)N[C@@H]1CC[C@@H](CC(=O)NCc2ccccn2)O[C@@H]1CO` gave RAD54 branch -13, MLL AF4-AF9 inh -5, RAD52 inh -29, S100A4 inh HTS 1 and GSIS activator -4.
Screening CCCNC(=O)Nc1ccc2c(c1)C(=O)N(C)C[C@H](OC)[C@H](C)CN(C(=O)C1CCCCC1)[C@@H](C)CO2 returned RAD54 branch 3, MLL AF4-AF9 inh -4, RAD52 inh 2, S100A4 inh HTS 7 and GSIS activator -5.
`Cc1nn(-c2ccccc2)c(N2CCCC2)c1/C=N/NC(=S)Nc1cc(C(F)(F)F)ccc1Cl` gave RAD54 branch 2 and GSIS activator -5.
For C[C@H](CO)N1C[C@H](C)[C@H](CN(C)S(=O)(=O)c2ccc3c(c2)OCCCO3)OCc2cnnn2CCCC1=O the results were RAD54 branch -2, MLL AF4-AF9 inh 5, RAD52 inh -16, S100A4 inh HTS -3 and GSIS activator 12.
Screening CC(=O)OCCNc1cc(N2CCN(C)CC2)c2noc3c2c1C(=O)c1ccccc1-3 returned RAD54 branch -24, MLL AF4-AF9 inh 86*, RAD52 inh inactive, S100A4 inh HTS -58 and AlphaScreen intf 8.6µM*.
For O=C(C[C@H]1CC[C@@H]2[C@H](COC[C@@H](O)CN2S(=O)(=O)c2ccc(F)cc2)O1)NCC1CCCCC1 the results were RAD54 branch 8, MLL AF4-AF9 inh 34*, RAD52 inh 89*, S100A4 inh HTS -48, GSIS activator 17 and AlphaScreen intf -19%.
COCCCn1c(=O)c2sccc2n2c(CCCC(=O)N3CCN(c4ccccn4)CC3)nnc12 was read as RAD54 branch -6, MLL AF4-AF9 inh 2, RAD52 inh -1 and S100A4 inh HTS -5.
`COc1cccc(-c2ccc3c(c2)[C@H]2[C@H](CCN2C(=O)C2CCCCC2)[C@@H](CO)N3)c1` gave MLL AF4-AF9 inh 40*, RAD52 inh -1, S100A4 inh HTS -7, GSIS activator -1 and AlphaScreen intf -29%.
